Measurements: ChEMBL document CHEMBL4138193, “Novel indole and triazole based hybrid molecules exhibit potent anti-adipogenic and antidyslipidemic activity by activating Wnt3a/β-catenin pathway” (Eur J Med Chem, 2018)
The source made the active and inactive calls. The rule behind the calls is not given here.

What was measured:
3T3-L1 [1] = assay: Anti-adipogenic activity in mouse differentiated 3T3L1 cells assessed as inhibition of adipogenesis at 20 uM after 20 mins by Oil Red O staining based assay; assay type: functional
Outline: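 3T3-L1 preadipocytes given 20 µM compound with differentiation media. Oil red O stain (20 min) extracted, absorbance at 492 nm measured against MDI+ control, n=3, mean ± SD, Student t test.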

3T3-L1 [2] = assay: Anti-adipogenic activity in mouse 3T3L1 cells assessed as inhibition of adipogenesis after 20 mins by Oil Red O staining based assay; assay type: functional, cell-based; conditions: 3T3-L1, 20 min
Outline: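 3T3-L1 preadipocytes differentiated with compound at 0.1, 1, 3, 10, 30, 100 and 300 µM. Oil red O absorbance read at 492 nm, concentrations log-transformed and fitted by non-linear regression to give IC50. Two to three independent experiments, mean ± SEM.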

Syrian golden hamster [3] = assay: Induction of reverse cholestrol transport in high fat diet-induced dyslipidemia Syrian Golden hamster model assessed as increase in ABCA1 mRNA expression in eWAT at 100 mg/kg, po administered for 1 week by qRT-PCR analysis; assay type: functional, organism-based; conditions: Mesocricetus auratus
Syrian golden hamster [4] = assay: Induction of reverse cholestrol transport in high fat diet-induced dyslipidemia Syrian Golden hamster model assessed as increase in SCARB1 mRNA expression in liver at 100 mg/kg, po administered for 1 week by qRT-PCR analysis; assay type: functional, organism-based; conditions: Mesocricetus auratus
Syrian golden hamster [5] = assay: Induction of reverse cholestrol transport in high fat diet-induced dyslipidemia Syrian Golden hamster model assessed as decrease in CYP7A1 mRNA expression in liver at 100 mg/kg, po administered for 1 week by qRT-PCR analysis; assay type: functional, organism-based; conditions: Mesocricetus auratus
Syrian golden hamster [6] = assay: Induction of reverse cholestrol transport in high fat diet-induced dyslipidemia Syrian Golden hamster model assessed as decrease in NPCL1 mRNA expression in liver at 100 mg/kg, po administered for 1 week by qRT-PCR analysis; assay type: functional, organism-based; conditions: Mesocricetus auratus
Syrian golden hamster [7] = assay: Induction of reverse cholestrol transport in high fat diet-induced dyslipidemia Syrian Golden hamster model assessed as decrease in CETP mRNA expression in liver at 100 mg/kg, po administered for 1 week by qRT-PCR analysis; assay type: functional, organism-based; conditions: Mesocricetus auratus
Syrian golden hamster [8] = assay: Induction of reverse cholestrol transport in high fat diet-induced dyslipidemia Syrian Golden hamster model assessed as increase in LCAT mRNA expression in liver at 100 mg/kg, po administered for 1 week by qRT-PCR analysis; assay type: functional, organism-based; conditions: Mesocricetus auratus
Syrian golden hamster [9] = assay: Induction of reverse cholestrol transport in high fat diet-induced dyslipidemia Syrian Golden hamster model assessed as increase in ABCG8 mRNA expression in eWAT at 100 mg/kg, po administered for 1 week by qRT-PCR analysis; assay type: functional, organism-based; conditions: Mesocricetus auratus
Syrian golden hamster [10] = assay: Induction of reverse cholestrol transport in high fat diet-induced dyslipidemia Syrian Golden hamster model assessed as increase in ABCG5 mRNA expression in eWAT at 100 mg/kg, po administered for 1 week by qRT-PCR analysis; assay type: functional, organism-based; conditions: Mesocricetus auratus

Cc1ccc(S(=O)(=O)n2cc(CN(Cc3cn(Cc4ccc(F)cc4)nn3)S(C)(=O)=O)c3ccccc32)cc1
inhibition at 20 µM (3T3-L1 [1]): -19.5%

Cc1ccc(S(=O)(=O)n2cc(CN(Cc3cn(Cc4cccc(F)c4F)nn3)C(=O)C(F)(F)F)c3ccccc32)cc1
IC50 (3T3-L1 [2]): 19.1 µM
inhibition at 20 µM (3T3-L1 [1]): 31.9%

O=S(=O)(c1ccc(F)cc1)N(Cc1ccccc1)Cc1cccc(F)c1F
inhibition at 20 µM (3T3-L1 [1]): -81.9%

Fc1cccc(CNCc2ccccc2)c1F
inhibition at 20 µM (3T3-L1 [1]): -38.5%

Cc1ccc(S(=O)(=O)N(Cc2cn(Cc3ccc(F)cc3F)nn2)Cc2cn(S(=O)(=O)c3ccc(C)cc3)c3ccccc23)cc1
inhibition at 20 µM (3T3-L1 [1]): 12.3%

O=C(N(Cc1cccc(F)c1F)Cc1cn(S(=O)(=O)c2ccc(F)cc2)c2ccccc12)C(F)(F)F
inhibition at 20 µM (3T3-L1 [1]): -52.3%

Cc1ccc(S(=O)(=O)N(Cc2cn(Cc3ccc(F)cc3F)nn2)Cc2c(C)c3ccccc3n2S(=O)(=O)c2ccc(C)cc2)cc1
inhibition at 20 µM (3T3-L1 [1]): -22%

Fc1ccc(CNCc2cccc(F)c2F)cc1
inhibition at 20 µM (3T3-L1 [1]): -53.4%

Cc1ccc(S(=O)(=O)N(Cc2cn(Cc3ccccc3Cl)nn2)Cc2cn(S(=O)(=O)c3ccc(C)cc3)c3ccccc23)cc1
inhibition at 20 µM (3T3-L1 [1]): -4.8%

Cc1ccc(S(=O)(=O)N(Cc2cn(Cc3ccccc3)nn2)Cc2cn(S(=O)(=O)c3ccc(C)cc3)c3ccccc23)cc1
inhibition at 20 µM (3T3-L1 [1]): 3.4%

Fc1cccc(CNCc2c[nH]c3ccccc23)c1F
inhibition at 20 µM (3T3-L1 [1]): -1.7%

Cc1ccc(S(=O)(=O)N(Cc2ccc(F)cc2)Cc2cccc(F)c2F)cc1
inhibition at 20 µM (3T3-L1 [1]): -97.7%

O=S(=O)(c1ccc(F)cc1)N(Cc1cccc(F)c1F)Cc1cn(S(=O)(=O)c2ccc(F)cc2)c2ccccc12
inhibition at 20 µM (3T3-L1 [1]): -20%

COc1cc(OC)c(Cn2cc(CN(Cc3cn(S(=O)(=O)c4ccc(C)cc4)c4ccccc34)S(=O)(=O)c3ccc(C)cc3)nn2)c(OC)c1
inhibition at 20 µM (3T3-L1 [1]): -22%

Cc1ccc(S(=O)(=O)n2cc(CN(Cc3ccccc3)Cc3cccc(F)c3F)c3ccccc32)cc1
inhibition at 20 µM (3T3-L1 [1]): -13.1%

Cc1ccc(S(=O)(=O)N(Cc2ccccc2)Cc2cccc(F)c2F)cc1
inhibition at 20 µM (3T3-L1 [1]): -35.7%

Cc1ccc(S(=O)(=O)n2cc(CNCc3cccc(F)c3F)c3ccccc32)cc1
IC50 (3T3-L1 [2]): 30 µM
inhibition at 20 µM (3T3-L1 [1]): 46%

O=C(N(Cc1ccc(F)cc1)Cc1cccc(F)c1F)C(F)(F)F
inhibition at 20 µM (3T3-L1 [1]): -39.8%

CC(=O)N(Cc1cccc(F)c1F)Cc1cn(S(=O)(=O)c2ccc(F)cc2)c2ccccc12
IC50 (3T3-L1 [2]): 10.6 µM
inhibition at 20 µM (3T3-L1 [1]): 25.8%

Cc1ccc(S(=O)(=O)N(Cc2cn(Cc3ccccc3)nn2)Cc2c(C)c3ccccc3n2S(=O)(=O)c2ccc(C)cc2)cc1
inhibition at 20 µM (3T3-L1 [1]): -5.9%

COc1ccc(Cn2cc(CN(Cc3cn(S(=O)(=O)c4ccc(C)cc4)c4ccccc34)S(=O)(=O)c3ccc(C)cc3)nn2)cc1
inhibition at 20 µM (3T3-L1 [1]): 1%

CC(C)OC(=O)C(C)(C)Oc1ccc(C(=O)c2ccc(Cl)cc2)cc1
Activity (Syrian golden hamster [3]): Active
Activity (Syrian golden hamster [4]): Active
Activity (Syrian golden hamster [5]): Active
Activity (Syrian golden hamster [6]): Active
Activity (Syrian golden hamster [7]): Active
Activity (Syrian golden hamster [8]): Active
Activity (Syrian golden hamster [9]): Active
Activity (Syrian golden hamster [10]): Active

Cc1ccc(S(=O)(=O)n2cc(CN(Cc3cccc(F)c3F)S(C)(=O)=O)c3ccccc32)cc1
inhibition at 20 µM (3T3-L1 [1]): -3.3%

O=S(=O)(c1ccc(F)cc1)n1cc(CNCc2cccc(F)c2F)c2ccccc21
IC50 (3T3-L1 [2]): 12.4 µM
inhibition at 20 µM (3T3-L1 [1]): 21%

Cc1ccc(S(=O)(=O)n2cc(CN(Cc3cn(Cc4ccc(F)cc4)nn3)S(=O)(=O)c3ccccc3)c3ccccc32)cc1
inhibition at 20 µM (3T3-L1 [1]): -21%

Cc1ccc(S(=O)(=O)n2cc(CN(Cc3cn(Cc4ccccc4)nn3)S(=O)(=O)c3ccccc3)c3ccccc32)cc1
inhibition at 20 µM (3T3-L1 [1]): -18%

COc1ccc(Cn2cc(CN(Cc3cn(S(=O)(=O)c4ccc(C)cc4)c4ccccc34)S(=O)(=O)c3ccc(C)cc3)nn2)c(OC)c1
inhibition at 20 µM (3T3-L1 [1]): 7.6%

Cc1ccc(S(=O)(=O)N(Cc2cn(Cc3ccc(F)cc3)nn2)Cc2c(-c3ccccc3)c3ccccc3n2S(=O)(=O)c2ccc(C)cc2)cc1
inhibition at 20 µM (3T3-L1 [1]): -7.6%

CC(=O)N(Cc1cn(Cc2cccc(F)c2F)nn1)Cc1cn(S(=O)(=O)c2ccc(C)cc2)c2ccccc12
IC50 (3T3-L1 [2]): 9.1 µM
inhibition at 20 µM (3T3-L1 [1]): 39.5%

Cc1ccc(S(=O)(=O)N(Cc2cccc(F)c2F)Cc2cn(S(=O)(=O)c3ccc(F)cc3)c3ccccc23)cc1
inhibition at 20 µM (3T3-L1 [1]): -35%

Cc1ccc(S(=O)(=O)n2c(CN(Cc3cn(Cc4ccc(F)cc4F)nn3)S(C)(=O)=O)c(C)c3ccccc32)cc1
inhibition at 20 µM (3T3-L1 [1]): -20.8%

Cc1ccc(S(=O)(=O)n2cc(CN(Cc3cn(Cc4cc(F)ccc4F)nn3)S(=O)(=O)c3ccccc3)c3ccccc32)cc1
inhibition at 20 µM (3T3-L1 [1]): -6.5%

COc1ccc(Cn2cc(CN(Cc3cn(S(=O)(=O)c4ccc(C)cc4)c4ccccc34)S(=O)(=O)c3ccc(C)cc3)nn2)c(OC)c1OC
inhibition at 20 µM (3T3-L1 [1]): -18%

Cc1ccc(S(=O)(=O)N(Cc2cn(Cc3ccccc3)nn2)Cc2c(-c3ccccc3)c3ccccc3n2S(=O)(=O)c2ccc(C)cc2)cc1
inhibition at 20 µM (3T3-L1 [1]): 0.03%

Cc1ccc(S(=O)(=O)n2cc(CN(Cc3cccc(F)c3F)C(=O)C(F)(F)F)c3ccccc32)cc1
inhibition at 20 µM (3T3-L1 [1]): -5.5%

Cc1ccc(S(=O)(=O)n2cc(CN(Cc3cn(Cc4cc(F)ccc4F)nn3)S(C)(=O)=O)c3ccccc32)cc1
inhibition at 20 µM (3T3-L1 [1]): 3.4%

Cc1ccc(S(=O)(=O)N(Cc2cccc(F)c2F)Cc2cn(S(=O)(=O)c3ccc(C)cc3)c3ccccc23)cc1
inhibition at 20 µM (3T3-L1 [1]): -13.9%

CC(=O)N(Cc1cccc(F)c1F)Cc1cn(S(=O)(=O)c2ccc(C)cc2)c2ccccc12
IC50 (3T3-L1 [2]): 17.5 µM
inhibition at 20 µM (3T3-L1 [1]): 57.5%

COc1cc(Cn2cc(CN(Cc3c(-c4ccccc4)c4ccccc4n3S(=O)(=O)c3ccc(C)cc3)S(=O)(=O)c3ccc(C)cc3)nn2)cc(OC)c1OC
inhibition at 20 µM (3T3-L1 [1]): -10.9%
